{"data": "Measurements pooled from the literature", "target": "cGMP-dependent protein kinase 1 (PRKG1, Homo sapiens, UniProt Q13976)", "Residues used in one study (Q13976 1-671)": "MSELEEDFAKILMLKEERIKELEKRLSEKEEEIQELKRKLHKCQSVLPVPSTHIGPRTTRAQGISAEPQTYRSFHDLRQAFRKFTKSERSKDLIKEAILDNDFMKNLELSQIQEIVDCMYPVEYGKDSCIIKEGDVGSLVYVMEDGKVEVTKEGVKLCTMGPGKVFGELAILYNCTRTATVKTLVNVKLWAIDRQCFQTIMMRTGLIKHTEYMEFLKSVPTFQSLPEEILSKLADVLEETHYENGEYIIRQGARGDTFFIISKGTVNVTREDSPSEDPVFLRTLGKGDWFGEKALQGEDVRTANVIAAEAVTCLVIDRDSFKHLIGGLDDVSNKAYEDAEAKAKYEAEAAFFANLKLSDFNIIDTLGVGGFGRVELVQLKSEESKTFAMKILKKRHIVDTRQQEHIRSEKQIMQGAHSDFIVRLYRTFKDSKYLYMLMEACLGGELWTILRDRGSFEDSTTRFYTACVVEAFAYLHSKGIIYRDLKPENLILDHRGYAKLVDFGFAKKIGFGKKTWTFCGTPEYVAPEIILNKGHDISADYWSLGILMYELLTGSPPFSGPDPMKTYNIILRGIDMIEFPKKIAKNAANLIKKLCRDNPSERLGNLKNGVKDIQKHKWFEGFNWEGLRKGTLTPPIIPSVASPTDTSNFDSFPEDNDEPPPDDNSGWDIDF", "note": "Protocols differ between the studies behind these lines."}
{"Compound": "C[C@@H]1CCN(c2nccc(-c3cnn4ncccc34)n2)C1", "assay": "binding", "conditions": "1 µM", "remaining binding": "68%"}
{"Compound": "CCCOc1ccc([C@H]2[C@H](C(=O)O)[C@@H](c3ccc4c(c3)OCO4)CN2CC(=O)Nc2c(CC)cccc2CC)cc1", "assay": "cell-free assay, competition with immobilised ligand", "conditions": "1 µM", "remaining binding": "88%"}
{"Compound": "O=C(c1ccc(Nc2ncc(Cl)c(-c3ccc(Cl)s3)n2)cc1)N1CCC(N2CCCC2)CC1", "assay": "binding, competition with immobilised ligand", "conditions": "1 µM", "remaining binding": "100%"}
{"Compound": "c1cncc(-c2cccc(Nc3nccc(NC4CCCCC4)n3)c2)c1", "assay": "binding, competition with immobilised ligand", "conditions": "10 µM", "remaining binding": "100%"}
{"Compound": "CN([C@@H]1CCc2c(CC(=O)O)c3cc(S(C)(=O)=O)ccc3n2C1)S(=O)(=O)c1ccc(F)cc1", "assay": "cell-free assay, competition with immobilised ligand", "conditions": "1 µM", "remaining binding": "95%"}
{"Compound": "O=C(c1ccc(Nc2nccc(-c3cc4ccccc4s3)n2)cc1)N1CCC(N2CCCC2)CC1", "assay": "binding, competition with immobilised ligand", "conditions": "1 µM", "remaining binding": "100%"}
{"Compound": "FC(F)(F)Oc1cccc(-c2cnc3ccc(-c4ccncc4)nn23)c1", "assay": "cell-free assay, competition with immobilised ligand", "conditions": "5 µM", "remaining binding": "98%"}
{"Compound": "COc1cnc(Nc2cccc(S(N)(=O)=O)c2)nc1N1CCN(c2ccccc2)CC1", "assay": "binding, competition with immobilised ligand", "conditions": "1 µM", "remaining binding": "100%"}
{"Compound": "Cc1c[nH]c2nccc(Oc3c(F)cc(Nc4cc(Cl)nc(N)n4)cc3F)c12", "assay": "cell-free assay, competition with immobilised ligand", "conditions": "0.1 µM", "remaining binding": "49%"}
{"Compound": "C=CC(=O)N1CCC(C(=O)NCC(=O)N2CCN(c3nc(-c4cnc(N)nc4C(F)F)nc(N4CCOCC4)n3)CC2)CC1", "assay": "binding, competition with immobilised ligand", "conditions": "1 µM", "remaining binding": "87%"}
{"Compound": "Cc1c(C(=O)O)cc(-c2ccc(C3CCNCC3)cc2)c2ccc(-c3ccc(C(F)(F)F)cc3)cc12", "assay": "binding, competition with immobilised ligand", "conditions": "1 µM", "remaining binding": "97%"}
{"Compound": "N[C@H]1CCN(c2nccc(-c3cnn4ncccc34)n2)C1", "assay": "binding", "conditions": "1 µM", "remaining binding": "89%"}
{"Compound": "COc1cc(-c2cn(C3CCc4c(F)cccc4N(CC(F)(F)F)C3=O)nn2)ccc1-n1cnc(C)c1 (stereo not drawn)", "assay": "cell-free assay, competition with immobilised ligand", "conditions": "1 µM", "remaining binding": "100%"}
{"Compound": "CN(C)c1nccc(-c2cnn3ncccc23)n1", "assay": "binding", "conditions": "1 µM", "remaining binding": "100%"}
{"Compound": "O=C(NCCCN1CCOCC1)c1ccc(Nc2ncc(Cl)c(-c3ccc(Cl)s3)n2)cc1", "assay": "binding, competition with immobilised ligand", "conditions": "1 µM", "remaining binding": "100%"}
{"Compound": "CC1CCCN1c1nccc(-c2cnn3ncccc23)n1 (stereo not drawn)", "assay": "binding", "conditions": "1 µM", "remaining binding": "89%"}
{"Compound": "O=C(NCC1CCOCC1)c1n[nH]cc1NC(=O)c1c(F)cccc1F", "assay": "binding, competition with immobilised ligand", "conditions": "1 µM", "remaining binding": "100%"}
{"Compound": "c1cnn2ncc(-c3ccnc(N4CCC45COC5)n3)c2c1", "assay": "binding", "conditions": "1 µM", "remaining binding": "89%"}
{"Compound": "CS(=O)(=O)NCC[C@H](NC(=O)c1cncc2c1cnn2-c1ccc(F)cc1)c1ccnc(S(C)(=O)=O)c1", "assay": "cell-free assay, competition with immobilised ligand", "conditions": "1 µM", "remaining binding": "96%"}
{"Compound": "COc1ccnn2ncc(-c3ccnc(N(C)C)n3)c12", "assay": "binding", "conditions": "1 µM", "remaining binding": "100%"}
{"Compound": "COc1cnc(Nc2cccc(S(N)(=O)=O)c2)nc1N1CCN(c2ccccc2)C(=O)C1", "assay": "binding, competition with immobilised ligand", "conditions": "1 µM", "remaining binding": "100%"}
